Laboratory results: ChEMBL document CHEMBL1122278, “Gastric antisecretory 9H-xanthen-9-amines” (1983)

Legend:
Rattus norvegicus [1] = assay: Gastric antisecretory activity in pylorus ligated rat at a concentration of 50 mg/kg perorally, expressed as % decrease in mean titratable acid output of gastric juice in treated vs. control groups.; assay type: functional; settings: route oral
Summary of the method: (§1)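 Male Carworth Farms rats (270–360 g), fasted 18 h with water; compound in PEG 200 by gavage 1 h before pylorus ligation under ether. Killed 2 h after ligation; juice centrifuged, volume and pH measured, supernatant titrated with NaOH to pH 7.4, output = volume × titre. Mean of six to seven animals against controls.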

Rattus norvegicus [2] = assay: Gastric antisecretory activity in pylorus-ligated rat at a concentration of 50 mg/kg po, expressed as increase in mean pH; NS means no significant change.; assay type: functional, organism-based; set-up: dose 50 mg/kg; summary of the method: as §1
Rattus norvegicus [3] = assay: Effect of peroral administration of compound on acid secretion inhibition in the PLR; NS means no significant dose response.; assay type: functional, organism-based
Summary of the method: (§2)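 Rats (male Carworth Farms, 270–360 g) fasted 18 h; compound in PEG 200 by gavage 1 h before pylorus ligation under ether, six per group. Gastric contents collected 2 h post-ligation; pH, volume, titre (NaOH to pH 7.4) measured, output = volume × titre.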

Rattus norvegicus [4] = assay: Effect of peroral administration of compound on acid secretion inhibition in the PLR;Value ranges from 3.6-12.2; assay type: functional; summary of the method: as §2
Rattus norvegicus [5] = assay: Gastric antisecretory activity in pylorus-ligated rat at a concentration of 50 mg/kg perorally, expressed as increase in mean pH.; assay type: functional; settings: route oral; summary of the method: as §1
Rattus norvegicus [6] = assay: Gastric antisecretory activity in pylorus ligated rat at a concentration of 50 mg/kg po, expressed as % decrease in mean titratable acid output of gastric juice in treated vs. control groups; NS means no significant change.; assay type: functional, organism-based; set-up: dose 50 mg/kg; summary of the method: as §1
Rattus norvegicus [7] = assay: Effect of intraduodenal administration of compound on acid secretion inhibition in the PLR; Value ranges from 4.7-9; assay type: functional
Rattus norvegicus [8] = assay: Effect of peroral administration of compound on acid secretion inhibition in the PLR; Value ranges from 8.8-14.7; assay type: functional
Rattus norvegicus [9] = assay: Effect of intraduodenal administration of compound on acid secretion inhibition in the PLR; Value ranges from 0.9-4.7; assay type: functional
Rattus norvegicus [10] = assay: Effect of peroral administration of compound on acid secretion inhibition in the PLR; Value ranges from 4.1-12.1; assay type: functional
Rattus norvegicus [11] = assay: Effect of intraduodenal administration of compound on acid secretion inhibition in the PLR; Value ranges from 0.5-2.7; assay type: functional
Rattus norvegicus [12] = assay: Effect of intravenous administration of compound on acid secretion inhibition in the PLR; Value ranges from 1.8-5.9; assay type: functional
Summary of the method: (§3)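 Male Carworth Farms rats (270–360 g), fasted 18 h, pylorus ligated under ether; compound in PEG 200 given intravenously at ligation, six rats per group. Gastric contents taken 2 h after ligation, centrifuged, titrated with NaOH to pH 7.4; output = volume × titre.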

Rattus norvegicus [13] = assay: Effect of intravenous administration of compound on acid secretion inhibition in the PLR; Value ranges from 4.0-19.3; assay type: functional; summary of the method: as §3
Rattus norvegicus [14] = assay: Effect of intraduodenal administration of compound on acid secretion inhibition in the PLR; Value ranges from 0.3-2.9; assay type: functional
Rattus norvegicus [15] = assay: Effect of peroral administration of compound on acid secretion inhibition in the PLR; Value ranges from 4.3-16.3; assay type: functional; summary of the method: as §2
Rattus norvegicus [16] = assay: Effect of intraduodenal administration of compound on acid secretion inhibition in the PLR; Value ranges from 0.2-2.1; assay type: functional
Rattus norvegicus [17] = assay: Effect of intravenous administration of compound on acid secretion inhibition in the PLR; Value ranges from 1.5-9.5; assay type: functional; summary of the method: as §3
Rattus norvegicus [18] = assay: Effect of peroral administration of compound on acid secretion inhibition in the PLR; Value ranges from 4.0-13.6; assay type: functional; summary of the method: as §2
Rattus norvegicus [19] = assay: Effect of intravenous administration of compound on acid secretion inhibition in the PLR; Value ranges from 0.7-5.0; assay type: functional; summary of the method: as §3
Rattus norvegicus [20] = assay: Effect of intraduodenal administration of compound on acid secretion inhibition in the PLR; Value ranges from 0.6-6.7; assay type: functional
Rattus norvegicus [21] = assay: Effect of intraduodenal administration of compound on acid secretion inhibition in the PLR; Value ranges from 0.5-4.4; assay type: functional
Rattus norvegicus [22] = assay: Gastric antisecretory activity, in pylorus ligated rat (PLR,50 mg/kg po), expressed as increase in mean pH; assay type: functional; summary of the method: as §1
Rattus norvegicus [23] = assay: Gastric antisecretory activity, in pylorus ligated rat (PLR,50 mg/kg po), expressed as % decrease in mean titratable acid output of gastric juice in treated vs. control groups; assay type: functional; summary of the method: as §1
Rattus norvegicus [24] = assay: Antisecretory activity in PLR after pre-incubation in gastric juice at pH 1.0 for 60 min at 15 mg/kg dose, measured as acid output; assay type: functional
Summary of the method: (§4)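 Male Carworth Farms rats (270–360 g), fasted 18 h with water, pylorus ligated under ether. Compound in PEG 200 (80 mg/mL) added to gastric juice from separate 4-h ligated rats (stored frozen) at 7.5 mg/mL, juice neutralized with 1.0 N NaOH before or after addition, or left untreated (pH 1.0). Given intraduodenally right after ligation. Juice collected 2 h later; volume, titre (NaOH to pH 7.4), output = volume × titre.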

Rattus norvegicus [25] = assay: Effect of intraduodenal administration of compound on acid secretion inhibition in the PLR; Value ranges from 1.4-7.8; assay type: functional
Rattus norvegicus [26] = assay: Antisecretory activity in PLR after pre-incubation in gastric juice at pH 1.0 for 2 min at 15 mg/kg dose, measured as acid output; assay type: functional; summary of the method: as §4
Rattus norvegicus [27] = assay: Antisecretory activity in PLR after pre-incubation in neutralized juice for 60 min at 15 mg/kg dose, measured as acid output; assay type: functional; summary of the method: as §4
Rattus norvegicus [28] = assay: Effect of intravenous administration of compound on acid secretion inhibition in the PLR; Value ranges from 0.3-2.7; assay type: functional; summary of the method: as §3
Rattus norvegicus [29] = assay: Antisecretory activity in PLR after preincubation in gastric juice at pH 1.0 for 2 min at 15 mg/kg dose, measured as acid titreated; assay type: functional; summary of the method: as §4
Rattus norvegicus [30] = assay: Antisecretory activity in PLR after pre-incubation in neutralized juice for 60 min at 15 mg/kg dose, measured as volume; assay type: functional; summary of the method: as §4
Rattus norvegicus [31] = assay: Effect of peroral administration of compound on acid secretion inhibition in the PLR; Value ranges from 4.7-14.9; assay type: functional; summary of the method: as §2
Rattus norvegicus [32] = assay: Antisecretory activity in PLR after pre-incubation in gastric juice at pH 1.0 for 2 min at 15 mg/kg dose, measured as volume; assay type: functional; summary of the method: as §4
Rattus norvegicus [33] = assay: Antisecretory activity in PLR after pre-incubation in gastric juice at pH 1.0 for 30 min at 15 mg/kg dose, measured as volume
Rattus norvegicus [34] = assay: Antisecretory activity in PLR after pre-incubation in gastric juice at pH 1.0 for 30 min at 15 mg/kg dose, measured as acid titreated; assay type: functional; summary of the method: as §4
Canis familiaris [35] = assay: Effect on pentagastrin-induced acid secretion in gastric fistula dogs, at 1 mg/kg, iv for 2 h; assay type: functional, Canis lupus familiaris, Stomach
Summary of the method: (§5)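 Four chronic gastric fistula dogs (11.2–16.2 kg), fasted 24 h, saline infused via saphenous vein, then pentagastrin 8 (μg/kg)/h for maximal stimulation. After 1 h acid plateau, compound given 1 mg/kg iv in PEG 200. Juice collected at 15-min intervals and centrifuged; titratable acid output from volume × titre, as mean ± SE, equivalents per hour.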

Rattus norvegicus [36] = assay: Effect of intravenous administration of compound on acid secretion inhibition in the PLR; Value ranges from 0.9-5.3; assay type: functional; summary of the method: as §3
Rattus norvegicus [37] = assay: Antisecretory activity in PLR after pre-incubation in gastric juice at pH 1.0 for 30 min at 15 mg/kg dose, measured as acid output; assay type: functional; summary of the method: as §4
Canis familiaris [38] = assay: Effect on pentagastrin-induced acid secretion in gastric fistula dogs, at 1 mg/kg, iv for 1 h; assay type: functional, Canis lupus familiaris, Stomach; summary of the method: as §5
Rattus norvegicus [39] = assay: Antisecretory activity in PLR after preincubation in gastric juice at pH 1.0 for 60 min at 15 mg/kg dose, measured as volume; assay type: functional; summary of the method: as §4
Rattus norvegicus [40] = assay: Antisecretory activity in PLR after pre-incubation in neutralized juice for 60 min at 15 mg/kg dose, measured as acid titreated; assay type: functional; summary of the method: as §4
Canis familiaris [41] = assay: Effect on pentagastrin-induced acid secretion in gastric fistula dogs, at 1 mg/kg, iv for 3 h; assay type: functional, Canis lupus familiaris, Stomach; summary of the method: as §5
Rattus norvegicus [42] = assay: Antisecretory activity in PLR after pre-incubation in gastric juice at pH 1.0 for 60 min at 15 mg/kg dose, measured as acid titreated; assay type: functional; summary of the method: as §4
Rattus norvegicus [43] = assay: Effect of intraduodenal administration of compound on acid secretion inhibition in the PLR; Value ranges from 0.8-4.8; assay type: functional
Rattus norvegicus [44] = assay: Effect of peroral administration of compound on acid secretion inhibition in the PLR; Value ranges from 2.6-8.5; assay type: functional; summary of the method: as §2

## CN(C1c2ccccc2Oc2ccccc21)C1c2ccccc2Oc2ccccc21
Rattus norvegicus [1]
  Delta TAO: 72
Rattus norvegicus [2]
  Delta pH: Not significant

## CN1CCN(C2c3ccccc3Oc3ccccc32)CC1
Rattus norvegicus [1]
  Delta TAO: 97
Rattus norvegicus [3]
  ED50: Not significant
Rattus norvegicus [4]
  ED50: 6.8 mg/kg
Rattus norvegicus [5]
  Delta pH: 5.4

## O=C1CCC(=O)N1C1c2ccccc2Oc2ccccc21
Rattus norvegicus [2]
  Delta pH: Not significant
Rattus norvegicus [6]
  Delta TAO: Not significant

## CC(Cc1ccccn1)NC1c2ccccc2Oc2ccccc21 (configuration not stated)
Rattus norvegicus [7]
  ED50: 6.3 m equiv [H+] l-1
Rattus norvegicus [1]
  Delta TAO: 89
Rattus norvegicus [3]
  ED50: Not significant
Rattus norvegicus [8]
  ED50: 11.4 m equiv [H+] l-1
Rattus norvegicus [5]
  Delta pH: 3.8
Rattus norvegicus [9]
  Volume: 2.2 ml 2hr-1
Rattus norvegicus [10]
  Acid output: 7.3 u equiv of [H+] 2hr-1
Rattus norvegicus [11]
  Acid output: 1.3 u equiv of [H+] 2hr-1

## CN(C)C1CCCN(C2c3ccccc3Oc3ccccc32)C1 (configuration not stated)
Rattus norvegicus [1]
  Delta TAO: 80
Rattus norvegicus [3]
  ED50: Not significant
Rattus norvegicus [12]
  ED50: 3.2 mg/kg
Rattus norvegicus [13]
  ED50: 6.3 mg/kg
Rattus norvegicus [5]
  Delta pH: 3.1
Rattus norvegicus [14]
  ED50: 1.2 mg/kg
Rattus norvegicus [15]
  ED50: 8.9 mg/kg
Rattus norvegicus [16]
  ED50: 0.9 mg/kg

## O=C(NC1c2ccccc2Oc2ccccc21)OCc1ccccc1
Rattus norvegicus [2]
  Delta pH: Not significant
Rattus norvegicus [6]
  Delta TAO: Not significant

## c1ccc2c(c1)Oc1ccccc1C2NCCn1ccnc1
Rattus norvegicus [17]
  ED50: 3.3 mg/kg
Rattus norvegicus [1]
  Delta TAO: 98
Rattus norvegicus [3]
  ED50: Not significant
Rattus norvegicus [18]
  ED50: 7.7 mg/kg
Rattus norvegicus [5]
  Delta pH: 5.8
Rattus norvegicus [19]
  ED50: 2 mg/kg
Rattus norvegicus [20]
  ED50: 2.4 mg/kg
Rattus norvegicus [21]
  ED50: 1.7 mg/kg

## NC(=O)N(O)C1c2ccccc2Oc2ccccc21
Rattus norvegicus [22]
  Delta pH: 1.9
Rattus norvegicus [23]
  Delta TAO: 88

## CCO/C(C)=N\C1c2ccccc2Oc2ccccc21
Rattus norvegicus [22]
  Delta pH: 4.4
Rattus norvegicus [23]
  Delta TAO: 97

## O=CNNC1c2ccccc2Oc2ccccc21
Rattus norvegicus [22]
  Delta pH: 2
Rattus norvegicus [23]
  Delta TAO: 80

## CCN1CCCC(NC2c3ccccc3Oc3ccccc32)C1 (configuration not stated)
Rattus norvegicus [24]
  Acid output: 324 u equiv 2hr-1
Rattus norvegicus [25]
  ED50: 3.8 mg/kg
Rattus norvegicus [1]
  Delta TAO: 98
Rattus norvegicus [26]
  Acid output: 191 u equiv 2hr-1
Rattus norvegicus [3]
  ED50: Not significant
Rattus norvegicus [27]
  Acid output: 70 u equiv 2hr-1
Rattus norvegicus [28]
  ED50: 1.2 mg/kg
Rattus norvegicus [29]
  Acid titer: 43 m equiv l-1
Rattus norvegicus [30]
  Volume: 2.5 mL
Rattus norvegicus [31]
  ED50: 8.9 mg/kg
Rattus norvegicus [5]
  Delta pH: 5.6
Rattus norvegicus [32]
  Volume: 4.6 mL
Rattus norvegicus [33]
  Volume: 6 mL
Rattus norvegicus [34]
  Acid titer: 62 m equiv l-1
Canis familiaris [35]
  Acid output: 2.46 u equiv hr-1
  Change: -80%
Rattus norvegicus [36]
  ED50: 2.3 mg/kg
Rattus norvegicus [37]
  Acid output: 367 u equiv 2hr-1
Canis familiaris [38]
  Acid output: 3.37 u equiv hr-1
  Change: -72%
Rattus norvegicus [39]
  Volume: 5.6 mL
Rattus norvegicus [40]
  Acid titer: 26 m equiv l-1
Canis familiaris [41]
  Acid output: 4.6 u equiv hr-1
  Change: -62%
Rattus norvegicus [42]
  Acid titer: 59 m equiv l-1
Rattus norvegicus [43]
  ED50: 2.3 mg/kg

## CN(CCc1ccccn1)C1c2ccccc2Oc2ccccc21
Rattus norvegicus [1]
  Delta TAO: 99
Rattus norvegicus [3]
  ED50: Not significant
Rattus norvegicus [5]
  Delta pH: 5.6
Rattus norvegicus [44]
  ED50: 4.8 mg/kg

## O=C(NC1c2ccccc2Oc2ccccc21)c1ccccc1O
Rattus norvegicus [2]
  Delta pH: Not significant
Rattus norvegicus [6]
  Delta TAO: Not significant
